Measurements collected from several papers.
Target: TGF-beta receptor type-1 (TGFBR1, Homo sapiens, UniProt P36897)
One construct used (P36897 34-503): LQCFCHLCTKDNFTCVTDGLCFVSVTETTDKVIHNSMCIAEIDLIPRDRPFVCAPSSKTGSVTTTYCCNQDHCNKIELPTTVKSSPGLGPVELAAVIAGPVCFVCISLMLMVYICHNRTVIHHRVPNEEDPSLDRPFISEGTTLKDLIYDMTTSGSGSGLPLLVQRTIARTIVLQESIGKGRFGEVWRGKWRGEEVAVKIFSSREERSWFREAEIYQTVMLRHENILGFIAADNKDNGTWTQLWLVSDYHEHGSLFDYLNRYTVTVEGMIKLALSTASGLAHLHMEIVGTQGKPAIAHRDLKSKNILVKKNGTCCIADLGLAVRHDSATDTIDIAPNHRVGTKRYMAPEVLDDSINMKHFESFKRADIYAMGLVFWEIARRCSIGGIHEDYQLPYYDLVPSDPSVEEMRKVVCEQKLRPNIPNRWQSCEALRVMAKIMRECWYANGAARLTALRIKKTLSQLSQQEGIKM

| SMILES | test | setting | remaining binding [%] |
| --- | --- | --- | --- |
| CCN1CCN(Cc2ccc(C(=O)Nc3ccc(C)c(Oc4ccc5c(c4)CC(=O)N5)c3)cc2C(F)(F)F)CC1 | binding, competition with immobilised ligand | 1 µM | 100 |
| C[C@H]1CCN(c2nccc(-c3cnn4ncccc34)n2)C1 | binding | 1 µM | 76 |
| FC(F)(F)Oc1cccc(-c2cnc3ccc(-c4ccncc4)nn23)c1 | cell-free assay, competition with immobilised ligand | 5 µM | 83 |
| COc1cnc(Nc2cccc(S(N)(=O)=O)c2)nc1N1CCN(c2ccccc2)C(=O)C1 | binding, competition with immobilised ligand | 1 µM | 100 |
| CN(c1nccc(-c2cnn3ncccc23)n1)C1CC1 | binding | 1 µM | 32 |
| Nc1c(C(=O)NCc2ccc(C(=O)NCCCC3CCCCC3)cc2)cnn1-c1ccccc1 | cell-free assay, competition with immobilised ligand | 0.1 µM | 100 |
| N[C@@H]1CCN(c2nccc(-c3cnn4ncccc34)n2)C1 | binding | 1 µM | 92 |
| C[C@H](c1ccc(F)cc1)N(Cc1cccc(C(=O)O)c1)C(=O)c1cnc2ccccc2c1 | cell-free assay, competition with immobilised ligand | 1 µM | 96 |
| CN(C)c1nccc(-c2cnn3ncccc23)n1 | binding | 1 µM | 100 |
| O=C(c1ccc(Nc2ncc(Cl)c(-c3ccc(Cl)s3)n2)cc1)N1CCC(N2CCCC2)CC1 | binding, competition with immobilised ligand | 1 µM | 55 |
| FC(F)(F)c1ccc2c(c1)nc(-c1cccnc1)n2C1CC1 | cell-free assay, competition with immobilised ligand | 1 µM | 78 |
| O=C(Nc1c[nH]nc1C(=O)NC1CCNCC1)c1cc(F)cc(F)c1 | binding, competition with immobilised ligand | 1 µM | 100 |
| CN(CCCC(F)(F)F)c1nccc(-c2cnn3ncccc23)n1 | binding | 1 µM | 100 |
| COc1ncc2cc3ccccc3nc2c1C#N | cell-free assay, competition with immobilised ligand | 5 µM | 92 |
| c1cncc(-c2cccc(Nc3nccc(NC4CCCCC4)n3)c2)c1 | binding, competition with immobilised ligand | 10 µM | 75 |
| N#Cc1ccccc1CSc1nnc2c(n1)[nH]c1ccccc12 | binding, competition with immobilised ligand | 10 µM | 100 |
| C[C@@H]1CN(c2ccc3ncc(-c4ccc5[nH]nc(C6CC6)c5c4)n3n2)C[C@H](C)O1 | binding, competition with immobilised ligand | 0.5 µM | 100 |
| Cc1c(C(=O)O)cc(-c2ccc(C3CCNCC3)cc2)c2ccc(-c3ccc(C(F)(F)F)cc3)cc12 | cell-free assay, competition with immobilised ligand | 1 µM | 89 |
| O=C(NCCCN1CCOCC1)c1ccc(Nc2ncc(Cl)c(-c3ccc(Cl)s3)n2)cc1 | binding, competition with immobilised ligand | 1 µM | 69 |
| COc1ccc2c(c1)O[C@H](c1ccc(OC)c(OC)c1)C[C@@H]2NC(=O)C1(c2ccc3c(c2)OC(F)(F)O3)CC1 | cell-free assay, competition with immobilised ligand | 1 µM | 100 |
| Cc1cnc(Nc2ccc(C(=O)N3CCC(N4CCCC4)CC3)cc2)nc1-c1cc2ccccc2s1 | binding, competition with immobilised ligand | 1 µM | 48 |
| O=S(=O)(NC1CCC(c2cc(F)ccc2F)(S(=O)(=O)c2ccc(Cl)cc2)CC1)C(F)(F)F (stereo not shown) | cell-free assay, competition with immobilised ligand | 1 µM | 100 |
| CC(C)(C)c1ccc(-c2nc(CBr)nn2-c2cccc(O)c2)cc1 | cell-free assay, competition with immobilised ligand | 10 µM | 90 |
| Cc1nc(C2CCN(C(=O)c3ccc(OC(F)(F)F)cc3N)CC2)c2ncc(N3CCN(C)CC3)cc2n1 | cell-free assay, competition with immobilised ligand | 1 µM | 80 |
| CN(C)c1ncc(F)c(-c2cnn3ncccc23)n1 | binding | 1 µM | 86 |
